Measured values from ChEMBL document CHEMBL1135408, “Design and synthesis of novel 5-substituted acyclic pyrimidine nucleosides as potent and selective inhibitors of hepatitis B virus” (J Med Chem, 2002).
Values after ≈ are worked out from the molar mass of the structure shown.

How the values were obtained:
Anas sp. [1] = assay: Concentration required to reduce the viral DNA in infected cells to 50% of untreated infected controls of Hepatitis B virus in primary duck hepatocyte (DHBV) cultures; type: functional
In short: (§1)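 Primary hepatocytes from 9–14 day old ducklings persistently infected with DHBV, in L-15 with 5% FBS plus antibiotics. Compound was serially diluted and added in triplicate from day 2, with medium changed every second day to day 12; cells were harvested day 14. Viral DNA was measured by 32P-probe dot-blot and phosphorimaging, and EC50 was taken as 50% reduction versus untreated infected cells.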

[2] = Concentration required to reduce the proliferation of PHA stimulated human peripheral blood T lymphocytes to 50% of untreated PHA stimulated control; type: functional
In short: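 Nylon-wool-enriched T cells from normal donor buffy coats, 2 × 10^5 per well in serum-free AIM V, were stimulated with PHA at 1 µg/mL final. Compounds from DMSO stock were tested in triplicate from 50 µg/mL in serial dilutions. After 3–4 days at 37 °C, cells were pulsed with [3H]thymidine 1 µCi/well for 18 h and counted by scintillation. Counts were compared with DMSO-matched PHA controls.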

HFF [3] = assay: Cytotoxic concentration required to reduce the uptake of neutral red stain by uninfected cell monolayers to 50% of untreated uninfected human foreskin fibroblasts (HFF); type: functional
In short: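 Neutral red uptake was measured in uninfected human foreskin fibroblast monolayers after 7 days of exposure. CC50 is 50% of untreated uninfected cells; ">" means 50% was not reached at the highest concentration tested.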

Anas sp. [4] = assay: In vitro antiviral activity against Hepatitis B virus in primary duck hepatocyte (DHBV) cultures and expressed as percent inhibition of viral DNA at 10 ug/mL; type: functional
In short: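 DHBV-infected primary duck hepatocytes in L-15 with 5% FBS were treated at 10 µg/mL final in triplicate from day 2 to day 12, with medium changed every second day, and harvested day 14. DNA was extracted and dot-blot hybridized with a 32P DHBV probe, then quantified by phosphorimaging. % inhibition = (untreated − treated)×100/untreated, averaged over triplicates.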

Daudi = assay: Concentration required to reduce the proliferation of Daudi cells to 50% of untreated controls; type: functional, cell-based; settings: Homo sapiens
In short: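 Daudi cells were grown in suspension, so no trypsin detachment was used. CC50 is the concentration reducing proliferation to 50% of untreated controls.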

Vero = assay: Cytotoxic concentration required to reduce the viability of Vero cells as determined by MTT assay; type: functional; settings: Chlorocebus sabaeus
In short: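 Vero cells were seeded at 2.5 × 10^4 per well and attached for 6–8 h. They were then exposed for 3 days at 37 °C to 200–1.5 µg/mL, with a DMSO control. MTT was added for 4 h, solubilized overnight, and absorbance read at 560–650 nm. CC50 is 50% viability of untreated control.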

HFF [5] = assay: Concentration required to reduce the proliferation of HFF (human foreskin fibroblasts) cells to 50% of untreated controls; type: functional, cell-based
Anas sp. [6] = assay: Concentration required to reduce the viral DNA in infected cells to 50% of untreated infected controls of Hepatitis B virus in primary duck hepatocyte (DHBV) cultures.; type: functional, organism-based; in short: as §1

Nc1nc2c(ncn2COC(CO)CO)c(=O)[nH]1 [GANCICLOVIR]
EC50 (Anas sp. [1]): 1.5 µg/mL (≈ 5.88 µM)

CC(N=[N+]=[N-])c1cn(COCCO)c(=O)[nH]c1=O (stereo not given)
EC50 (Anas sp. [1]): > 10 µg/mL

C=C(N=[N+]=[N-])c1cn(CCC(CO)CO)c(=O)[nH]c1=O
IC50 [2]: > 50 µg/mL
CC50 (HFF [3]): > 100 µg/mL
inhibition at 10 µg/mL (Anas sp. [4]): 93%
IC50 (Daudi): > 50 µg/mL
CC50 (Vero): > 200 µg/mL
IC50 (HFF [5]): > 100 µg/mL
EC50 (Anas sp. [1]): 0.01 µg/mL (≈ 0.0356 µM)

C=C(N=[N+]=[N-])c1cn(COC(CO)CO)c(=O)[nH]c1=O
IC50 [2]: > 50 µg/mL
CC50 (HFF [3]): > 100 µg/mL
inhibition at 10 µg/mL (Anas sp. [4]): 86%
IC50 (Daudi): > 50 µg/mL
CC50 (Vero): > 200 µg/mL
IC50 (HFF [5]): 100 µg/mL (≈ 353 µM)
EC50 (Anas sp. [1]): 0.01 µg/mL (≈ 0.0353 µM)

CC(N=[N+]=[N-])c1cn(COC(CO)CO)c(=O)[nH]c1=O (stereo not given)
EC50 (Anas sp. [1]): 1 µg/mL (≈ 3.51 µM)

Nc1ccn([C@@H]2CS[C@H](CO)O2)c(=O)n1 [LAMIVUDINE]
IC50 [2]: > 50 µg/mL
inhibition at 10 µg/mL (Anas sp. [4]): 96%
CC50 (Vero): > 100 µg/mL
EC50 (Anas sp. [1]): 0.01 µg/mL (≈ 0.0436 µM)

C=C(N=[N+]=[N-])c1cn(COCCO)c(=O)[nH]c1=O
IC50 [2]: > 50 µg/mL
CC50 (HFF [3]): > 100 µg/mL
inhibition at 10 µg/mL (Anas sp. [4]): 84%
IC50 (Daudi): > 50 µg/mL
CC50 (Vero): > 100 µg/mL
IC50 (HFF [5]): > 100 µg/mL
EC50 (Anas sp. [1]): 0.01 µg/mL (≈ 0.0395 µM)

CC(N=[N+]=[N-])c1cn(CCC(CO)CO)c(=O)[nH]c1=O (stereo not given)
EC50 (Anas sp. [1]): 0.1 µg/mL (≈ 0.353 µM)

Nc1nc(O)c2ncn(CCC(CO)CO)c2n1 [PENCICLOVIR]
EC50 (Anas sp. [6]): 0.3 µg/mL (≈ 1.18 µM)
